# Source: ChEMBL document CHEMBL3525900, “Pharmacokinetics, distribution, and metabolism of [14C]sunitinib in rats, monkeys, and humans” (Drug Metab Dispos, 2012)
# Tests used:
# [1] = Drug excretion in urine of male Sprague-Dawley rat at 15 mg/kg, po administered as single dose by liquid scintillation counting; assay type: ADME, organism-based; set-up: dose 15 mg/kg, dosed compound name [14C]Sunitinib, route oral; settings: in vivo
# [2] = Drug excretion in feces of female Sprague-Dawley rat at 5 mg/kg, iv administered as single dose by liquid scintillation counting; assay type: ADME, organism-based; set-up: dose 5 mg/kg, dosed compound name [14C]Sunitinib, route intravenous; settings: in vivo
# [3] = Drug excretion in urine of female Sprague-Dawley rat at 5 mg/kg, iv administered as single dose by liquid scintillation counting; assay type: ADME, organism-based; set-up: dose 5 mg/kg, dosed compound name [14C]Sunitinib, route intravenous; settings: in vivo
# [4] = Drug excretion in feces of female cynomolgus monkey at 6 mg/kg, po administered as single dose by liquid scintillation counting; assay type: ADME, organism-based, Macaca fascicularis; set-up: dose 6 mg/kg, dosed compound name [14C]Sunitinib, route oral; settings: in vivo
# [5] = AUC (0 to infinity) in female Sprague-Dawley rat plasma at 15 mg/kg, po administered as single dose by LC/MS/MS analysis; assay type: ADME, organism-based; set-up: time infinity, dose 15 mg/kg, dosed compound name [14C]Sunitinib, route oral
# Outline: (§1)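 Single dose of [14C]sunitinib L-malate as free base, 50 µCi/kg. IV dose was 5 mg/kg by tail vein in 5 females. Oral dose was 15 mg/kg by gavage in 3 females and 3 males. Total radioactivity was by scintillation counting. […] Cmax was read from raw data, t½ by log-linear regression, AUC by linear trapezoidal rule.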
# [6] = Apparent terminal half life in female Sprague-Dawley rat plasma at 15 mg/kg, po administered as single dose by LC/MS/MS analysis; assay type: ADME, organism-based; set-up: dose 15 mg/kg, dosed compound name [14C]Sunitinib, route oral; settings: read-out: t1/2 lambda z (converted); outline: as §1
# [7] = Cmax in male Sprague-Dawley rat plasma at 15 mg/kg, po administered as single dose by LC/MS/MS analysis; assay type: ADME, organism-based; set-up: dose 15 mg/kg, dosed compound name [14C]Sunitinib, route oral; outline: as §1
# [8] = Tmax in male Sprague-Dawley rat plasma at 15 mg/kg, po administered as single dose by LC/MS/MS analysis; assay type: ADME, organism-based; set-up: dose 15 mg/kg, dosed compound name [14C]Sunitinib, route oral
# [9] = AUC (0 to infinity) in male Sprague-Dawley rat plasma at 15 mg/kg, po administered as single dose by LC/MS/MS analysis; assay type: ADME, organism-based; set-up: time infinity, dose 15 mg/kg, dosed compound name [14C]Sunitinib, route oral; outline: as §1
# [10] = Apparent terminal half life in male Sprague-Dawley rat plasma at 15 mg/kg, po administered as single dose by LC/MS/MS analysis; assay type: ADME, organism-based; set-up: dose 15 mg/kg, dosed compound name [14C]Sunitinib, route oral; settings: read-out: t1/2 lambda z (converted); outline: as §1
# [11] = Cmax in female Sprague-Dawley rat plasma at 5 mg/kg, iv administered as single dose by LC/MS/MS analysis; assay type: ADME, organism-based; set-up: dose 5 mg/kg, dosed compound name [14C]Sunitinib, route intravenous; outline: as §1
# [12] = AUC (0 to infinity) in female Sprague-Dawley rat plasma at 5 mg/kg, iv administered as single dose by LC/MS/MS analysis; assay type: ADME, organism-based; set-up: time infinity, dose 5 mg/kg, dosed compound name [14C]Sunitinib, route intravenous; outline: as §1
# [13] = Apparent terminal half life in female Sprague-Dawley rat plasma at 5 mg/kg, iv administered as single dose by LC/MS/MS analysis; assay type: ADME, organism-based; set-up: dose 5 mg/kg, dosed compound name [14C]Sunitinib, route intravenous; settings: read-out: t1/2 lambda z (converted); outline: as §1
# [14] = Clearance in female Sprague-Dawley rat plasma at 5 mg/kg, iv administered as single dose by LC/MS/MS analysis; assay type: ADME, organism-based; set-up: dose 5 mg/kg, dosed compound name [14C]Sunitinib, route intravenous
# Outline: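 Female rats (5) were given a single tail-vein bolus of [14C]sunitinib L-malate at 5 mg/kg free base (50 µCi/kg). […] Parameters were noncompartmental, with AUC by the linear trapezoidal rule.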
# [15] = Volume of distribution at steady state in female Sprague-Dawley rat plasma at 5 mg/kg, iv administered as single dose by LC/MS/MS analysis; assay type: ADME, organism-based; set-up: dose 5 mg/kg, dosed compound name [14C]Sunitinib, route intravenous; settings: read-out: Vdss
# [16] = Cmax in human plasma at 50 mg, po administered as single dose by LC/MS/MS analysis; assay type: ADME, organism-based; set-up: dose 50 mg, route oral, dosed compound name [14C]Sunitinib
# Outline: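 This was an open-label, single-dose, single-centre phase I study in eight male subjects. Each received one oral 50 mg dose of [14C]sunitinib (100 µCi). Plasma sunitinib was measured by a validated LC-MS-MS method. Cmax was read directly from the raw concentration–time data.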
# [17] = Tmax in human plasma at 50 mg, po administered as single dose by LC/MS/MS analysis; assay type: ADME, organism-based; set-up: dosed compound name [14C]Sunitinib
# [18] = AUC (0 to infinity) in human plasma at 50 mg, po administered as single dose by LC/MS/MS analysis; assay type: ADME, organism-based; set-up: dose 50 mg, route oral, time infinity, dosed compound name [14C]Sunitinib
# Outline: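 Open-label phase I study in 8 subjects given one 50 mg oral dose of [14C]sunitinib (100 µCi). Plasma total radioactivity was counted by scintillation on triplicate 0.25 mL aliquots. Sunitinib was quantified by LC-MS-MS. Noncompartmental analysis: Cmax read directly, terminal t½ = ln(2)/slope of the log-concentration regression, AUC by linear trapezoidal rule to the last detectable concentration.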
# [19] = Terminal half life in human plasma at 50 mg, po administered as single dose by LC/MS/MS analysis; assay type: ADME, organism-based; set-up: dosed compound name [14C]Sunitinib; settings: read-out: beta t1/2 (converted)
# [20] = Apparent oral clearance in human plasma at 50 mg, po administered as single dose by LC/MS/MS analysis; assay type: ADME, organism-based; set-up: dosed compound name [14C]Sunitinib
# [21] = Cmax in female cynomolgus monkey plasma at 6 mg/kg, po administered as single dose by LC/MS/MS analysis; assay type: ADME, organism-based, Macaca fascicularis; set-up: dose 6 mg/kg, dosed compound name [14C]Sunitinib, route oral
# Outline: (§2)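 Cynomolgus monkeys were given a single oral gavage of [14C]sunitinib L-malate at 6 mg/kg (37 µCi/kg). Heparinized femoral-vein blood was taken at pre-dose and 0.5–336 h. […] Cmax was read directly from the raw concentration data.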
# [22] = Tmax in female cynomolgus monkey plasma at 6 mg/kg, po administered as single dose by LC/MS/MS analysis; assay type: ADME, organism-based, Macaca fascicularis; set-up: dose 6 mg/kg, dosed compound name [14C]Sunitinib, route oral
# [23] = AUC (0 to infinity) in female cynomolgus monkey plasma at 6 mg/kg, po administered as single dose by LC/MS/MS analysis; assay type: ADME, organism-based, Macaca fascicularis; set-up: time infinity, dose 6 mg/kg, dosed compound name [14C]Sunitinib, route oral
# Outline: (§3)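 Cynomolgus monkeys of both sexes received one oral gavage of [14C]sunitinib L-malate at 6 mg/kg (37 µCi/kg). Femoral-vein blood was taken into heparin from 0.5 to 336 h. Plasma was kept cold and protected from light, then stored at -80 °C. Total radioactivity was by scintillation counting and sunitinib by methanol-extraction LC-MS-MS. Cmax was from raw data, t½ from the log-linear terminal slope, AUC(0-∞) by linear trapezoidal rule.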
# [24] = Terminal half life in female cynomolgus monkey plasma at 6 mg/kg, po administered as single dose by LC/MS/MS analysis; assay type: ADME, organism-based, Macaca fascicularis; set-up: dose 6 mg/kg, dosed compound name [14C]Sunitinib, route oral; settings: read-out: beta t1/2 (converted)
# [25] = Cmax in male cynomolgus monkey plasma at 6 mg/kg, po administered as single dose by LC/MS/MS analysis; assay type: ADME, organism-based, Macaca fascicularis; set-up: dose 6 mg/kg, dosed compound name [14C]Sunitinib, route oral; outline: as §2
# [26] = Tmax in male cynomolgus monkey plasma at 6 mg/kg, po administered as single dose by LC/MS/MS analysis; assay type: ADME, organism-based, Macaca fascicularis; set-up: dose 6 mg/kg, dosed compound name [14C]Sunitinib, route oral
# [27] = AUC (0 to infinity) in male cynomolgus monkey plasma at 6 mg/kg, po administered as single dose by LC/MS/MS analysis; assay type: ADME, organism-based, Macaca fascicularis; set-up: time infinity, dose 6 mg/kg, dosed compound name [14C]Sunitinib, route oral; outline: as §3
# [28] = Terminal half life in male cynomolgus monkey plasma at 6 mg/kg, po administered as single dose by LC/MS/MS analysis; assay type: ADME, organism-based, Macaca fascicularis; set-up: dose 6 mg/kg, dosed compound name [14C]Sunitinib, route oral; settings: read-out: beta t1/2 (converted)
# [29] = Retention time of compound by LC/MS/MS analysis; assay type: physicochemical; set-up: dosed compound name [14C]Sunitinib
# [30] = Cmax in female Sprague-Dawley rat plasma at 15 mg/kg, po administered as single dose by LC/MS/MS analysis; assay type: ADME, organism-based; set-up: dose 15 mg/kg, dosed compound name [14C]Sunitinib, route oral; outline: as §1
# [31] = Tmax in female Sprague-Dawley rat plasma at 15 mg/kg, po administered as single dose by LC/MS/MS analysis; assay type: ADME, organism-based; set-up: dose 15 mg/kg, dosed compound name [14C]Sunitinib, route oral
# [32] = Drug excretion in urine of female cynomolgus monkey at 6 mg/kg, po administered as single dose by liquid scintillation counting; assay type: ADME, organism-based, Macaca fascicularis; set-up: dose 6 mg/kg, dosed compound name [14C]Sunitinib, route oral; settings: in vivo
# [33] = Drug excretion in feces of male cynomolgus monkey at 6 mg/kg, po administered as single dose by liquid scintillation counting; assay type: ADME, organism-based, Macaca fascicularis; set-up: dose 6 mg/kg, dosed compound name [14C]Sunitinib, route oral; settings: in vivo
# [34] = Drug excretion in urine of male cynomolgus monkey at 6 mg/kg, po administered as single dose by liquid scintillation counting; assay type: ADME, organism-based, Macaca fascicularis; set-up: dose 6 mg/kg, dosed compound name [14C]Sunitinib, route oral; settings: in vivo
# [35] = Drug excretion in feces of female Sprague-Dawley rat at 15 mg/kg, po administered as single dose by liquid scintillation counting; assay type: ADME, organism-based; set-up: dose 15 mg/kg, dosed compound name [14C]Sunitinib, route oral; settings: in vivo
# [36] = Drug excretion in urine of female Sprague-Dawley rat at 15 mg/kg, po administered as single dose by liquid scintillation counting; assay type: ADME, organism-based; set-up: dose 15 mg/kg, dosed compound name [14C]Sunitinib, route oral; settings: in vivo
# [37] = Drug excretion in feces of male Sprague-Dawley rat at 15 mg/kg, po administered as single dose by liquid scintillation counting; assay type: ADME, organism-based; set-up: dose 15 mg/kg, dosed compound name [14C]Sunitinib, route oral; settings: in vivo
# [38] = Drug excretion in feces of human at 50 mg, po administered as single dose by liquid scintillation counting; settings: in vivo
# [39] = Drug excretion in urine of human at 50 mg, po administered as single dose by liquid scintillation counting; settings: in vivo
compound,measurement,setting,value
CCN(CC)CCNC(=O)c1c(C)[nH]c(/C=C2\C(=O)Nc3ccc(F)cc32)c1C [SUNITINIB],Compound recovery,[1],0.5%
same,Compound recovery,[2],22.6%
same,Compound recovery,[3],0.3%
same,Compound recovery,[4],9.2%
same,AUC(0-inf),[5],24 µg·h/mL
same,half-life,[6],7.2 h
same,Cmax,[7],0.963 µg/mL
same,Tmax,[8],3 h
same,AUC(0-inf),[9],11.8 µg·h/mL
same,half-life,[10],8 h
same,Cmax,[11],1.82 µg/mL
same,AUC(0-inf),[12],7.2 µg·h/mL
same,half-life,[13],7.4 h
same,clearance,[14],0.78 L/h/kg
same,Vd,[15],3.36 L/kg
same,Cmax,[16],0.0244 µg/mL
same,Tmax,[17],8 h
same,AUC(0-inf),[18],1.06 µg·h/mL
same,half-life,[19],50.9 h
same,CL/F,[20],832 mL/min
same,Cmax,[21],0.083 µg/mL
same,Tmax,[22],4 h
same,AUC(0-inf),[23],1.1 µg·h/mL
same,half-life,[24],16 h
same,Cmax,[25],0.092 µg/mL
same,Tmax,[26],5 h
same,AUC(0-inf),[27],1.45 µg·h/mL
same,half-life,[28],18 h
same,Retention_time,[29],4 min
same,Cmax,[30],1.25 µg/mL
same,Tmax,[31],4 h
same,Compound recovery,[32],0.2%
same,Compound recovery,[33],8.8%
same,Compound recovery,[34],0.2%
same,Compound recovery,[35],11.5%
same,Compound recovery,[36],0.6%
same,Compound recovery,[37],5.8%
same,Compound recovery,[38],13.6%
same,Compound recovery,[39],6.4%
